# Laboratory results from ChEMBL document CHEMBL6115033, “Discovery of a Pyrazolopyridinone-Based MYC Inhibitor That Selectively Engages Intracellular c-MYC and Disrupts MYC-MAX Heterodimerization” (J Med Chem, 2025).
# Active and inactive are the calls of the source. The calls are words filed in the database; no cut-off is given here.
# Tests used:
# [1] = Induction of apoptosis in human P493-6 cells assessed as early apoptotic cells at 50 uM incubated for 24 hrs by Annexin V/PI staining based flow cytometry analysis (reference value: 2.52 %); type: functional
# MDA-MB-468 [2] = experiment: Downregulation of MYC level in human MDA-MB-468 cells at 50 uM incubated for 24 hrs in presence of MG132 by Western blot analysis; type: functional, cell-based; details: in the assay text read “Stabilization of MYC protein level” for “Downregulation of MYC level”
# Method in brief: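 MDA-MB-468 cells were pretreated with 30 µM MG132 for 1 h, then exposed to graded concentrations or DMSO for 24 h. MYC was read by western blot.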
# MDA-MB-468 [3] = experiment: Downregulation of CDK2 mRNA expression in human MDA-MB-468 cells at 25 uM incubated for 12 hrs by qRT-PCR analysis; type: functional, cell-based
# Method in brief: (§1)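 Cells (500,000/well) were cultured with or without 25 µM for the indicated time. Total RNA was extracted with TRIzol and reverse-transcribed. qPCR used SYBR green with target-gene primers, reported as ΔΔCT.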
# [4] = Induction of apoptosis in human P493-6 cells assessed as viable cells at 25 uM incubated for 24 hrs by Annexin V/PI staining based flow cytometry analysis (reference value: 90.8%); type: functional; details: read-out: Activity
# P493-6 [5] = experiment: Downregulation of CDC25A mRNA expression in human P493-6 cells at 25 uM incubated for 12 hrs by qRT-PCR analysis; type: functional, cell-based; method in brief: as §1
# MDA-MB-468 [6] = experiment: Downregulation of E2F1 mRNA expression in human MDA-MB-468 cells at 25 uM incubated at 48 hrs by qRT-PCR analysis; type: functional, cell-based; method in brief: as §1
# P493-6 [7] = experiment: Downregulation of MYC level in human P493-6 cells incubated for 24 hrs by Western blot analysis; type: functional, cell-based; details: dose <= 50.0 µM
# Method in brief: (§2)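 Cells (300,000/well) were plated 24 h, then exposed to graded concentrations or DMSO for 24 h. Laemmli lysates were run on 4–20% SDS-PAGE and immunoblotted for MYC. Levels were normalized to actin. Mean ± SD, n = 2, one-way ANOVA with Dunnett.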
# MDA-MB-468 [8] = experiment: Induction of apoptosis in human MDA-MB-468 cells assessed as effect on PARP level at 50 uM incubated for 24 hrs
# MDA-MB-468 [9] = experiment: Antiproliferative activity against human MDA-MB-468 cells assessed as cell viability incubated for 96 hrs by MTT assay; type: functional, cell-based; details: MDA-MB-468, 96 h
# Method in brief: (§3)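 Adherent cells (2000/well) attached overnight, then exposed to compounds at 0.14–100 µM for 96 h in DMEM with 10% FBS. MTT at 0.5 mg/mL for 4 h in the dark, formazan dissolved in DMSO, absorbance at 570 nm. Compounds were freshly prepared in DMSO, with DMSO below 1%.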
# MDA-MB-468 [10] = experiment: Downregulation of SKP2 mRNA expression in human MDA-MB-468 cells at 25 uM incubated for 12 hrs by qRT-PCR analysis; type: functional, cell-based; method in brief: as §1
# [11] = Induction of apoptosis in human P493-6 cells assessed as late apoptotic cells at 50 uM incubated for 24 hrs by Annexin V/PI staining based flow cytometry analysis (reference value: 6.52 %); type: functional
# P493-6 [12] = experiment: Downregulation of CDK2 mRNA expression in human P493-6 cells at 25 uM incubated for 12 hrs by qRT-PCR analysis; type: functional, cell-based; method in brief: as §1
# MDA-MB-468 [13] = experiment: Antitumor activity against human MDA-MB-468 cells xenografted in mouse assessed as tumor growth inhibition at 10 mg/kg, po measured at 14 to 26 days by elliptical measurement method based caliper analysis; type: functional, organism-based; details: time 14-26 day
# MDA-MB-468 [14] = experiment: Downregulation of SKP2 mRNA expression in human MDA-MB-468 cells at 25 uM incubated at 48 hrs by qRT-PCR analysis; type: functional, cell-based; method in brief: as §1
# [15] = Induction of apoptosis in human P493-6 cells assessed as late apoptotic cells at 25 uM incubated for 24 hrs by Annexin V/PI staining based flow cytometry analysis (reference value: 6.52 %); type: functional
# MDA-MB-468 [16] = experiment: Antitumor activity against human MDA-MB-468 cells xenografted in mouse assessed as reduction in Ki67 expression at 10 mg/kg, sc measured at 14 to 26 days by IHC analysis; details: time 14-26 day
# [17] = Selectivity index, ratio of IC50 for antiproliferative activity against tetracycline-treated human P493-6 cells expressing MYC assessed as inhibition of cell proliferation to IC50 for antiproliferative activity against human P493-6 cells expressing MYC assessed as inhibition of cell proliferation; type: functional
# Method in brief: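 MYC-off P493-6 cells obtained by 72 h pretreatment with 0.1 µg/mL tetracycline and compared with untreated MYC-high cells. Cells seeded at 3000 per 100 uL, held overnight at 37 °C, then treated at 0.14–100 uM final for 96 h. Viability read by CellTiter-Glo luminescence. IC50 values determined in both states and compared as a selectivity index.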
# MDA-MB-468 [18] = experiment: Induction of apoptosis in human MDA-MB-468 cells assessed as effect on caspase-3 level at 50 uM incubated for 24 hrs
# MDA-MB-468 [19] = experiment: Downregulation of CDC25C mRNA expression in human MDA-MB-468 cells at 25 uM incubated for 12 hrs by qRT-PCR analysis; type: functional, cell-based; method in brief: as §1
# MDA-MB-468 [20] = experiment: Downregulation of MYC level in human MDA-MB-468 cells incubated for 24 hrs by Western blot analysis; type: functional, cell-based; details: dose <= 50.0 µM; method in brief: as §2
# [21] = Antiproliferative activity against human P493-6 cells expressing MYC assessed as inhibition of cell proliferation incubated for 96 hrs by cell titer glo assay; type: functional, cell-based; details: P493-6, 96 h
# Method in brief: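 P493-6 cells (3000/well, RPMI) were seeded overnight at 37 °C, then given compounds at final 0.14–100 µM for 96 h. MYC-off cells were pretreated with 0.1 µg/mL tetracycline for 72 h. Read-out was CellTiter-Glo luminescence after equilibration to room temperature. IC50 was determined in high-MYC and MYC-off cells.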
# [22] = target: c-Myc/c-Max (Homo sapiens) (UniProt P01106+P61244); experiment: Disruption of MYC-MAX interaction in human MDA-MB-468 cells at 25 uM incubated for 3 to 12 hrs by Western blot analysis; type: cell-based; details: time 3-12 hrs
# Method in brief: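 Cells were given 25 µM or DMSO for 0, 3, 5 and 12 h. Cytoplasmic and nuclear lysate fractions were pooled. 2 mg protein was immunoprecipitated with MYC antibody overnight, then protein A/G beads for 4 h at 4 °C. Bound MAX was detected by western blot and quantified relative to MYC; MAX input was also measured.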
# MDA-MB-231 = experiment: Antiproliferative activity against human MDA-MB-231 cells assessed as cell viability incubated for 96 hrs by MTT assay; type: functional, cell-based; details: MDA-MB-231, 96 h; method in brief: as §3
# P493-6 [23] = experiment: Downregulation of SKP2 mRNA expression in human P493-6 cells at 25 uM incubated for 12 hrs by qRT-PCR analysis; type: functional, cell-based
# Method in brief: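 P493-6 cells seeded at 500,000 per well and cultured with or without 25 uM compound for the indicated time. Total RNA extracted with TRIzol. Reverse transcription at 25 °C for 10 min, 37 °C for 120 min, then 85 °C for 5 min. SYBR green qPCR used primers for MYC target genes. Relative mRNA expressed as ΔΔCT.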
# c-Myc/c-Max (Homo sapiens), sequence (P01106 whole entry): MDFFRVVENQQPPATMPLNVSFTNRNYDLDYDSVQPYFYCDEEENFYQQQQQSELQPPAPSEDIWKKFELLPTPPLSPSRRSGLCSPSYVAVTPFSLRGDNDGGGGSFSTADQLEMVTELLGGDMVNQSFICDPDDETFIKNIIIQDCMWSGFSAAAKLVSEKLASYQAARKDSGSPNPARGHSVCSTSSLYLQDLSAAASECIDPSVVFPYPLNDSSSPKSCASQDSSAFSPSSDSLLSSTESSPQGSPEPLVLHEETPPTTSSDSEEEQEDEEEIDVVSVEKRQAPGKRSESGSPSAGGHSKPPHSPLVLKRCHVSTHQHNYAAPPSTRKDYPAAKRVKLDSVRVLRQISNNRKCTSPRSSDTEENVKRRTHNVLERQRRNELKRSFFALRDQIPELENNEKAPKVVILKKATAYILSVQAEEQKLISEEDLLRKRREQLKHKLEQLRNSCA
# c-Myc/c-Max (Homo sapiens), sequence (P61244 2-160 partner limits assumed): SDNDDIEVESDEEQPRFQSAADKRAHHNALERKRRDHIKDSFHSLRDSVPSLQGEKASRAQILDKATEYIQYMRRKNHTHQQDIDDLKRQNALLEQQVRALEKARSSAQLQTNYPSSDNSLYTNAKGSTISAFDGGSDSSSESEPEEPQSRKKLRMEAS
smiles,measurement,setting,value
N#Cc1cc2c(-c3ccc(Cl)cc3)nn(-c3ccccc3)c2[nH]c1=O,Activity,[1],5.11%
same,Activity,MDA-MB-468 [2],Active
same,Activity,MDA-MB-468 [3],Active
same,viability at 25 µM,[4],85.5%
same,Activity,P493-6 [5],Active
same,Activity,MDA-MB-468 [6],Active
same,Activity,P493-6 [7],Dose-dependent-effect
same,Activity,MDA-MB-468 [8],Active
same,IC50,MDA-MB-468 [9],13.5 µM
same,Activity,MDA-MB-468 [10],Active
same,Activity,[11],17.6%
same,Activity,P493-6 [12],Active
same,TGI,MDA-MB-468 [13],Active
same,Activity,MDA-MB-468 [14],Active
same,Activity,[15],11.3%
same,Activity,MDA-MB-468 [16],Active
same,Ratio IC50,[17],3.9
same,Activity,MDA-MB-468 [18],Active
same,Activity,MDA-MB-468 [19],Active
same,Activity,MDA-MB-468 [20],Dose-dependent-effect
same,IC50,[21],15.2 µM
same,Activity,[22],Active
same,IC50,MDA-MB-231,10.6 µM
same,Activity,P493-6 [23],Active
